# Reference: ChEMBL document CHEMBL4428115, “Molecular docking studies, biological and toxicity evaluation of dihydroisoquinoline derivatives as potential anticancer agents” (Bioorg Med Chem, 2016)
# Active and inactive are the calls of the source. The calls are words filed in the database; no cut-off is given here.
# What was measured:
# [1] = Antioxidant activity assessed as ABTS free radical scavenging activity; type: functional
# [2] = Selectivity index, ratio of IC50 for human MCF10 cells to IC50 for human MCF7 cells; type: toxicity; details: MCF10 cells versus MCF7 cells, read-out: Ratio IC50
# Summary of the method: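 Selectivity index is the ratio of the IC50 for the normal line to the IC50 for the cancer line. Both IC50 values come from 72 h antiproliferative assays: SRB for adherent cells, MTT for HL-60.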
# [3] = Selectivity index, ratio of IC50 for mouse BALB/3T3 cells to IC50 for human Jurkat cells; type: toxicity; details: BALB/3T3 cells versus Jurkat cells, read-out: Ratio IC50
# MCF7 [4] = assay: Antiproliferative activity against human MCF7 cells after 72 hrs by SRB assay; type: functional, cell-based; details: MCF7, 72 h
# Summary of the method: (§1)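 Adherent cells plated at 1 × 10^4 per well 24 h before treatment, then exposed 72 h to compounds diluted from 20 mg/mL DMSO stock (0.01–1000 µg/mL). Fixed in cold 50% TCA at 4°C for 1 h, stained with 0.4% sulforhodamine B, bound dye extracted with 10 mM Tris, OD at 540 nm. Triplicates, 3–5 experiments; IC50 per experiment, mean ± SD.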
# LNCaP = assay: Antiproliferative activity against human LNCAP cells; type: functional, cell-based
# [5] = Antioxidant activity assessed as DPPH free radical scavenging activity; type: functional
# K562 = assay: Antiproliferative activity against human K562 cells; type: functional, cell-based
# CCRF-CEM = assay: Antiproliferative activity against human CCRF-CEM cells; type: functional, cell-based
# [6] = Selectivity index, ratio of IC50 for mouse BALB/3T3 cells to IC50 for human HL60 cells; type: toxicity; details: BALB/3T3 cells versus HL60 cells, read-out: Ratio IC50
# Summary of the method: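 Ratio of the BALB/3T3 IC50 to the HL-60 or HL-60/MX2 IC50. Cells were plated at 1 × 10^4 per well 24 h before dosing and exposed for 72 h to 0.01–1000 µg/mL from DMSO stock. BALB/3T3 was read by SRB (TCA fix, 540 nm) and the leukemia lines by MTT (4 h, SDS/DMF lysis, 570 nm). Triplicates; 3–5 experiments.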
# [7] = Antiproliferative activity against human LoVo/DX cells; type: functional, cell-based
# HL-60 [8] = assay: Decrease in cyclin E expression in human HL60 cells at 1 ug/ml after 72 hrs by Western-blot analysis; type: functional, cell-based
# Summary of the method: (§2)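 HL-60 (2 × 10^5 cells/mL) treated 72 h at 1 µg/mL with DMSO control, then lysed in RIPA buffer with protease/phosphatase inhibitors. 100 µg protein resolved on 4–20% gels and transferred to nitrocellulose. Probed with rabbit primary antibody, fluorescein-linked anti-rabbit secondary, then anti-fluorescein–alkaline phosphatase with ECF substrate; fluorescence scanned. Densitometry normalized to actin, reported as fold change versus control.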
# [9] = Antiproliferative activity against human HCV29T cells; type: functional, cell-based
# [10] = Acute dermal toxicity in Wistar rat assessed as pathological changes at 2000 mg/kg topically applied to shaved dorsal skin as single dose for 24 hrs measured for 14 days; type: organism-based; details: in vivo, topical_or_ocular
# Summary of the method: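 Wistar rats, 5 males and 5 females; single 2000 mg/kg bw dermal application to shaved dorsal skin (about 41 cm2 per male, 31 cm2 per female) for 24 h. General and detailed clinical observations daily over a 14-day observation period, then animals euthanized; treated skin examined for pathological changes.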
# [11] = Selectivity index, ratio of IC50 for mouse BALB/3T3 cells to IC50 for human MV411 cells
# [12] = Acute toxicity in Balbc/cmdb mouse assessed as clinical signs at 2000 mg/kg, po administered as single dose in second stage of experiment measured for 14 days; type: organism-based; details: in vivo, 336 h
# Summary of the method: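 Acute toxic class method per OECD Guideline 423 / EU Method B.1 tris, run in three stages of three female Balbc/cmdb mice each. Fasted about 3 h, then given a single dose by metal stomach tube in DMSO at 0.5 mL/100 g bw. Stage doses were 300, 2000, then 2000 mg/kg bw. General and detailed clinical observations daily for 14 days; body weights recorded.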
# HL60/MX2 = assay: Antiproliferative activity against human HL60/MX2 cells after 72 hrs by MTT assay; type: functional, cell-based; details: HL60/MX2, 72 h
# Summary of the method: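 Leukemia cells seeded at 1 × 10^4 per well 24 h before adding compounds (0.01–1000 µg/mL from DMSO stock), exposed 72 h. MTT (5 mg/mL stock) added for 4 h, then DMF/SDS lysis mixture; absorbance at 570 nm read after 24 h. Triplicates per experiment, 3–5 repeats; IC50 calculated per experiment, reported as mean ± SD.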
# [13] = Selectivity index, ratio of IC50 for mouse BALB/3T3 cells to IC50 for human LNCAP cells; type: toxicity; details: BALB/3T3 cells versus LNCAP cells, read-out: Ratio IC50
# [14] = Selectivity index, ratio of IC50 for mouse BALB/3T3 cells to IC50 for human K562 cells; type: toxicity; details: BALB/3T3 cells versus K562 cells, read-out: Ratio IC50
# A498 = assay: Antiproliferative activity against human A498 cells; type: functional, cell-based
# [15] = Selectivity index, ratio of IC50 for mouse BALB/3T3 cells to IC50 for human A498 cells
# CEM/C2 = assay: Antiproliferative activity against human CEM/C2 cells; type: functional, cell-based
# A549 [16] = assay: Potency index, ratio of bestatin IC50 to compound IC50 for human A549 cells; type: functional
# MCF7 [17] = assay: Potency index, ratio of bestatin IC50 to compound IC50 for human MCF7 cells; type: functional
# LoVo = assay: Antiproliferative activity against human LoVo cells; type: functional, cell-based
# HL-60 [18] = assay: Induction of apoptosis in human HL60 cells assessed as increase in late apoptotic cells at 3 ug/ml after 72 hrs by APC-Annexin V/propidium iodide staining based flow cytometry relative to control; type: functional, cell-based
# Summary of the method: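 HL-60 (2 × 10^5 cells/mL, seeded 24 h before) treated 72 h at 3 µg/mL alongside a DMSO control. Cells suspended in APC-Annexin V in HEPES binding buffer pH 7.4 with 1.8 mM CaCl2, 15 min dark at rt, then PI at 0.1 mg/mL final. Flow cytometry: PI+/Annexin+ counted as late apoptotic/necrotic. Three experiments, mean ± SD, p≤0.05 versus control.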
# [19] = Antiproliferative activity against HLMEC after 72 hrs by SRB assay; design: species or system Homo sapiens; summary of the method: as §1
# A549 [20] = assay: Antiproliferative activity against human A549 cells; type: functional, cell-based
# PC-3 = assay: Antiproliferative activity against human PC3 cells; type: functional, cell-based
# [21] = Selectivity index, ratio of IC50 for mouse BALB/3T3 cells to IC50 for human LoVo/DX cells; type: toxicity; details: BALB/3T3 cells versus LoVo/DX cells, read-out: Ratio IC50
# HL-60 [22] = assay: Effect on Bax expression in human HL60 cells at 1 ug/ml after 72 hrs by Western-blot analysis; type: functional, cell-based; summary of the method: as §2
# HL-60 [23] = assay: Effect on cyclin A levels in human HL60 cells at 1 ug/ml after 72 hrs by Western-blot analysis; type: functional, cell-based; summary of the method: as §2
# [24] = Selectivity index, ratio of IC50 for mouse BALB/3T3 cells to IC50 for human PC3 cells; type: toxicity; details: BALB/3T3 cells versus PC3 cells, read-out: Ratio IC50
smiles,measurement,setting,value
CCOC(=O)C1(C(=O)OCC)Cc2cc(OCc3ccccc3)cc(OCc3ccccc3)c2C=N1,Activity,[1],inactive
same,selectivity ratio,[2],4 to 8
same,selectivity ratio,[3],2.5
same,IC50,MCF7 [4],9.6 µM
same,IC50,LNCaP,3.3 µM
same,IC50,[5],1000 µM
same,IC50,K562,70 µM
same,IC50,CCRF-CEM,0.7 µM
same,selectivity ratio,[6],5.8
same,IC50,[7],4.1 µM
same,Activity,HL-60 [8],Active
same,IC50,[9],8.8 µM
same,Activity,[10],Non-Toxic
same,Ratio IC50,[11],0.6
same,Activity,[12],Non-Toxic
same,IC50,HL60/MX2,5.1 µM
same,selectivity ratio,[13],10.9
same,selectivity ratio,[14],0.5
same,IC50,A498,13.3 µM
same,Ratio IC50,[15],2.7
same,IC50,CEM/C2,0.4 µM
same,Ratio IC50,A549 [16],18
same,Ratio IC50,MCF7 [17],15
same,IC50,LoVo,1.1 µM
same,Activity,HL-60 [18],Active
same,IC50,[19],6.8 µM
same,IC50,A549 [20],13.1 µM
same,IC50,PC-3,4.2 µM
same,selectivity ratio,[21],8.8
same,Activity,HL-60 [22],inactive
same,Activity,HL-60 [23],inactive
same,selectivity ratio,[24],8.5
